From publication PMC6128401 (Molecular pharmaceutics, 2017)

What was measured:
[1] = target: T1, A431-CCK2R cell line expressing the human CCK2R (Homo sapiens, UniProt P32239); assay: Cell uptake; format: cell-based; details: A431-CCK2R cells, 2 h incubation, 0.4 nM
T1 sequence (P32239 1-447): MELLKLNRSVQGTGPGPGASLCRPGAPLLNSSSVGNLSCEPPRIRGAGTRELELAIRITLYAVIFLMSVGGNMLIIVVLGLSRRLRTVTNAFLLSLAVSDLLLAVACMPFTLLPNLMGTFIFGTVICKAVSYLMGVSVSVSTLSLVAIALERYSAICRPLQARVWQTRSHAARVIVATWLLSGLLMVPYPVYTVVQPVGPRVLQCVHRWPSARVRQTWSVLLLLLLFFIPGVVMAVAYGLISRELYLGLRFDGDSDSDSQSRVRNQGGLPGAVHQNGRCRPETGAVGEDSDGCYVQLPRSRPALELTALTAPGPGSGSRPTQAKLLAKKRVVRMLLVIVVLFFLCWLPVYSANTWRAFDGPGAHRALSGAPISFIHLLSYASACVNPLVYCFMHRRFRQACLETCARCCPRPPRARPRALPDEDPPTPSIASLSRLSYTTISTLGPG
Summary of the method: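 A431-CCK2R and A431-mock cells were cultured in DMEM with 10% FBS, penicillin/streptomycin/L-glutamine at 37°C, 5% CO₂. They were seeded at 1.0×10⁶ cells/well and grown 48 h to confluency. Peptides were labelled with ¹⁷⁷LuCl₃ (~50 GBq/µmol) in ascorbate buffer pH 5 with gentisic acid and L-Met, 80°C. Triplicate wells received ~100,000 cpm (0.4 nM) for 2 h. The internalized fraction was gamma-counted as % of total added.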

[2] = Chemical stability in phosphate buffered saline; format: physicochemical; details: PBS at RT, up to/after 4 h incubation
Summary of the method: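 ¹⁷⁷Lu-labelled peptide (120 pmol/mL) was kept in phosphate buffered saline at room temperature. Aliquots were taken at intervals up to […] and analysed by HPLC for percentage intact radiopeptide relative to post-labelling radiochemical purity.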

[3] = Stability against enzymatic degradation in human serum; format: in vitro ADME
Summary of the method: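 The ¹⁷⁷Lu-labelled peptide was incubated in human serum at 37°C and sampled at time points up to 24 h. Proteins were precipitated with acetonitrile (1:1.5) and centrifuged; supernatant was diluted 1:1 with water before HPLC for intact radiopeptide. Half-life came from first-order exponential decay fitting.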

[4] = format: physicochemical
Summary of the method: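 Labelling used ~2 GBq ¹⁷⁷LuCl₃ in 1 mL dilute HCl, heated at 80°C for 15-25 min. Kits were stored up to 6 months; labelled product was held up to 48 h at room temperature or −20°C. Radiochemical purity was measured by RP-HPLC.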

[5] = test system: A431-CCK2R xenografts; assay: Biodistribution: uptake in receptor-positive tumour xenograft; format: in vivo, BALB/c nude mice; details: 30 min p.i.
Summary of the method: (§1)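 Female and male BALB/c nude mice, 5-6 weeks old, carried A431-CCK2R and A431-mock xenografts in opposite flanks (2×10⁶ cells each). Tumours grew for ~14 days to ~0.2 g. Kit-prepared ¹⁷⁷Lu-peptide, 1 MBq (20 pmol; 50 GBq/µmol), was injected into the tail vein. Groups of five were killed at 30 min, 4 h, 1 d, 2 d, 3 d and 7 d; dissected tissues were gamma-counted and expressed as % IA/g.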

[6] = Biodistribution: uptake in normal organs and tissues; format: in vivo, BALB/c nude mice; details: 30 min p.i.
Summary of the method: as §1

[7] = test system: A431-CCK2R xenografts; assay: Experimental radionuclide therapy, receptor-positive tumour growth; format: in vivo, BALB/c nude mice; details: for mean SGR A431-CCK2R: single i.v. treatment; for TVDT increase by a factor in comparison to the control group: A431-CCK2R tumours
[8] = test system: A431-mock xenografts; assay: Experimental radionuclide therapy, receptor-negative tumour growth; format: in vivo, BALB/c nude mice; details: for mean SGR A431-mock: single i.v. treatment
[9] = Medullary toxicity: white blood cell and platelet counts; format: in vivo, BALB/c nude mice
Summary of the method: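 Double-xenografted nude mice were dosed as in the therapy study (saline, 15 or 30 MBq i.v.), n=5. Weekly, 0.1 mL venous blood was drawn from the superficial temporal vein by lancet, up to eight samples per animal. White blood cells and platelets were counted on an automatic haematology analyser. Counts were expressed relative to basal values (week −2 = inoculation; week 0 = treatment).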

[10] = Renal toxicity: creatinine and urea in serum; format: in vivo, BALB/c nude mice
Summary of the method: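 The same treated double-xenografted nude mice (saline, 15 or 30 MBq i.v.; n=5) gave weekly venous blood samples. Serum creatinine and urea were measured with specific kits on a semiautomatic biochemical analyser. Values were compared between treated and control groups over weeks from cell inoculation (week −2) onward.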

[11] = 15 MBq, one week after treatment
[12] = 15 MBq group, week 0 (week of treatment)
[13] = 15 MBq group, week -2 (cell inoculation)
[14] = 30 MBq group, week 0 (week of treatment)
[15] = 30 MBq group, week -2 (cell inoculation)

CSCC[C@H](NC(=O)[C@H](Cc1c[nH]c2ccccc12)NC(=O)[C@H]1CCCCNC(=O)[C@H](NC(=O)CN2CCN(CC(=O)O)CCN(CC(=O)O)CCN(CC(=O)O)CC2)CCC(=O)N[C@@H](C)C(=O)N[C@@H](Cc2ccc(O)cc2)C(=O)N1)C(=O)N[C@@H](CC(=O)O)C(=O)N[C@@H](Cc1ccccc1)C(N)=O [^177Lu-DOTA-cyclo-MG1, metal not drawn]
internalized radioligand fraction (% of total) [1]: 15.2±2.6% | RCP during incubation in PBS [2]: 86% | half-life [3]: 30.1 h | improvement of RCP by freezer storage ([4]; -20°C versus RT): ~ 10% | degree of Met-oxidation ([4]; during storage of the kits): 3.8-6.1% | mean RCP for the different time points after storage of the kits ([4]; kit storage up to 6 months, n=4): 89.4±7.9% | RCP after preparation ([4]; kit-prepared, directly after preparation): 93.3±1.6% | RCP at 24 h after preparation ([4]; stored at RT): 89.8±2.8% | RCP up to 4 h after preparation ([4]; stored at RT): > 92% | maximal tumour uptake [5]: 5.18 % IA/g | kidney uptake, maximal value [6]: 1.75 % IA/g | mean SGR A431-CCK2R ([7]; 15 MBq group (0.6 nmol)): 0.046±0.002 | mean SGR A431-CCK2R ([7]; 30 MBq group (1.2 nmol)): 0.031±0.006 | TVDT increase by a factor in comparison to the control group ([7]; high activity group (30 MBq)): 2.6 | TVDT increase by a factor in comparison to the control group ([7]; low activity group (15 MBq)): 1.8 | mean SGR A431-mock ([8]; 15 MBq group (0.6 nmol)): 0.065±0.006 | mean SGR A431-mock ([8]; 30 MBq group (1.2 nmol)): 0.051±0.006 | TVDT increase by a factor in comparison to the control group ([8]; A431-mock tumours, high activity group (30 MBq)): 1.5 | reduction in PLT counts compared to the basal value [9, 11]: 51.2-52.8% | reduction in WBC counts compared to the basal value [9, 11]: 37.8-40.8% | PLT value ([9]; 15 MBq, week 2 after treatment, reference 558-1,454): 531±26 ×10^9/L | decline of PLT value compared to the basal value ([9]; 30 MBq, after treatment): 44.8-58.0% | reduction of WBC value compared to the basal value ([9]; 30 MBq, week 1 after treatment): 67.2-70.9% | PLT value below the reference values ([9]; 30 MBq, week 1 and 2 after treatment): 486-530 ×10^9/L | WBC value below the lower reference limit ([9]; 30 MBq, week 1 and 2 after treatment, reference 3.11-13.04): 2.17-2.94 ×10^9/L | Creatinine (reference value 0.1-0.5) [10, 12]: 0.3 ± 0.2 mg/dL | Urea (reference value 17-38) [10, 12]: 26 ± 2 mmol/L | Creatinine (reference value 0.1-0.5) ([10]; 15 MBq group, week 1): 0.2 ± 0.1 mg/dL | Urea (reference value 17-38) ([10]; 15 MBq group, week 1): 32 ± 3 mmol/L | Creatinine (reference value 0.1-0.5) ([10]; 15 MBq group, week 2): 0.3 ± 0.1 mg/dL | Urea (reference value 17-38) ([10]; 15 MBq group, week 2): 33 ± 2 mmol/L | Creatinine (reference value 0.1-0.5) ([10]; 15 MBq group, week 3): 0.3 ± 0.2 mg/dL | Creatinine (reference value 0.1-0.5) ([10]; 15 MBq group, week 4): 0.5 ± 0.1 mg/dL | Creatinine (reference value 0.1-0.5) ([10]; 15 MBq group, week 5): 0.7 mg/dL | Creatinine (reference value 0.1-0.5) ([10]; 15 MBq group, week -1): 0.2 ± 0.1 mg/dL | Urea (reference value 17-38) ([10]; 15 MBq group, week -1): 33 ± 4 mmol/L | Creatinine (reference value 0.1-0.5) [10, 13]: 0.2 ± 0.1 mg/dL | Urea (reference value 17-38) [10, 13]: 31 ± 3 mmol/L | urea above the upper limit of the reference value ([10]; 15 MBq, beginning from week 3 after treatment): 39 to 48 mmol/L | Creatinine (reference value 0.1-0.5) [10, 14]: 0.3 ± 0.2 mg/dL | Urea (reference value 17-38) [10, 14]: 32 ± 5 mmol/L | Creatinine (reference value 0.1-0.5) ([10]; 30 MBq group, week 1): 0.3 ± 0.1 mg/dL | Urea (reference value 17-38) ([10]; 30 MBq group, week 1): 29 ± 4 mmol/L | Creatinine (reference value 0.1-0.5) ([10]; 30 MBq group, week 2): 0.2 ± 0.1 mg/dL | Creatinine (reference value 0.1-0.5) ([10]; 30 MBq group, week 3): 0.5 ± 0.2 mg/dL | Creatinine (reference value 0.1-0.5) ([10]; 30 MBq group, week -1): 0.2 ± 0.1 mg/dL | Urea (reference value 17-38) ([10]; 30 MBq group, week -1): 28 ± 3 mmol/L | Creatinine (reference value 0.1-0.5) [10, 15]: 0.2 ± 0.1 mg/dL | Urea (reference value 17-38) [10, 15]: 27 ± 5 mmol/L | urea levels above the reference limit ([10]; 30 MBq, beginning from week 2 after treatment): 39 to 52 mmol/L | creatinine levels above the reference limit ([10]; 30 MBq, beginning from week 4 after treatment): 0.6 to 0.8 mg/dL
